Data: ChEMBL document CHEMBL3112482, “Nonclassical antifolates, part 5. Benzodiazepine analogs as a new class of DHFR inhibitors: synthesis, antitumor testing and molecular modeling study” (Eur J Med Chem, 2014)

Columns and labels:
Format in all cases: functional
KM12 = assay: Growth inhibition of human KM12 cells at 10 uM after 48 hrs; conditions: KM12, 48 h, read-out: GI
Summary of the method: (§1)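 Single-dose primary screen in the NCI 60 human tumour cell line panel, run at the NCI facility. The panel covers nine subpanels: leukaemia, non-small cell lung, colon, CNS, melanoma, ovarian, renal, prostate and breast. Read-out was percent growth of treated cells, shown as a mean graph and reported as percent growth inhibition.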

OVCAR-3 = assay: Growth inhibition of human OVCAR3 cells at 10 uM after 48 hrs; conditions: OVCAR-3, 48 h, read-out: GI; summary of the method: as §1
HCT-15 = assay: Growth inhibition of human HCT15 cells at 10 uM after 48 hrs; conditions: HCT-15, 48 h, read-out: GI; summary of the method: as §1
HT-29 = assay: Growth inhibition of human HT-29 cells at 10 uM after 48 hrs; conditions: HT-29, 48 h, read-out: GI; summary of the method: as §1
SN12C = assay: Growth inhibition of human SN12C cells at 10 uM after 48 hrs; conditions: read-out: GI
Summary of the method: (§2)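 NCI 60-cell-line disease-oriented human tumor panel, single-dose primary screen at 10 µM. Data given as mean-graph percent growth of treated cells, reported as percent growth inhibition (GI %).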

Malme-3M = assay: Growth inhibition of human MALME-3M cells at 10 uM after 48 hrs; conditions: read-out: GI; summary of the method: as §1
M14 = assay: Growth inhibition of human M14 cells at 10 uM after 48 hrs; conditions: M14, 48 h, read-out: GI; summary of the method: as §1
[1] = Growth inhibition of human HCC2998 cells at 10 uM after 48 hrs; conditions: HCC 2998, 48 h, read-out: GI; summary of the method: as §1
HL-60(TB) = assay: Growth inhibition of human HL-60(TB) cells at 10 uM after 48 hrs; conditions: HL-60, 48 h, read-out: GI
Summary of the method: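 NCI 60-cell-line human tumour panel covering nine subpanels (leukaemia, non-small cell lung, colon, CNS, melanoma, ovarian, renal, prostate, breast), run at the NCI facility. Primary screen tested a single dose of each compound. Read-out was percent growth of treated cells versus untreated cells, reported from the mean graph as percentage growth inhibition.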

MDA-MB-435 = assay: Growth inhibition of human MDA-MB-435 cells at 10 uM after 48 hrs; conditions: MDA-MB-435, 48 h, read-out: GI; summary of the method: as §1
RPMI-8226 = assay: Growth inhibition of human RPMI8226 cells at 10 uM after 48 hrs; conditions: RPMI-8226, 48 h, read-out: GI; summary of the method: as §1
[2] = Growth inhibition of human UACC257 cells at 10 uM after 48 hrs; conditions: UACC-257, 48 h, read-out: GI; summary of the method: as §2
786-0 = assay: Growth inhibition of human 786-0 cells at 10 uM after 48 hrs; conditions: 786-0, 48 h, read-out: GI; summary of the method: as §1
SK-MEL-5 = assay: Growth inhibition of human SK-MEL-5 cells at 10 uM after 48 hrs; conditions: SK-MEL-5, 48 h, read-out: GI; summary of the method: as §2
DU-145 = assay: Growth inhibition of human DU145 cells at 10 uM after 48 hrs; conditions: DU-145, 48 h, read-out: GI; summary of the method: as §1
OVCAR-8 = assay: Growth inhibition of human OVCAR8 cells at 10 uM after 48 hrs; conditions: OVCAR-8, 48 h, read-out: GI; summary of the method: as §1
A498 = assay: Growth inhibition of human A498 cells at 10 uM after 48 hrs; conditions: A498, 48 h, read-out: GI; summary of the method: as §1
[3] = Growth inhibition of human HOP92 cells at 10 uM after 48 hrs; conditions: HOP-92, 48 h, read-out: GI; summary of the method: as §1
MDA-MB-468 = assay: Growth inhibition of human MDA-MB-468 cells at 10 uM after 48 hrs; conditions: MDA-MB-468, 48 h, read-out: GI; summary of the method: as §1
BT-549 = assay: Growth inhibition of human BT549 cells at 10 uM after 48 hrs; conditions: BT-549, 48 h, read-out: GI; summary of the method: as §1
HCT-116 = assay: Growth inhibition of human HCT116 cells at 10 uM after 48 hrs; conditions: HCT-116, 48 h, read-out: GI; summary of the method: as §1
ACHN = assay: Growth inhibition of human ACHN cells at 10 uM after 48 hrs; conditions: read-out: GI; summary of the method: as §1
NCI-H460 = assay: Growth inhibition of human NCI-H460 cells at 10 uM after 48 hrs; conditions: NCI-H460, 48 h, read-out: GI; summary of the method: as §1
Leukemia cell [4] = assay: Ratio of 5-FU TGI to compound TGI for human leukemia cells
Leukemia cell [5] = assay: Ratio of 5-FU LC50 to compound LC50 for human leukemia cells
Summary of the method: (§3)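 Compounds passing the NCI single-dose primary screen were retested across the 60 human tumour cell lines (nine subpanels) over a 5-log dose range. GI50, TGI and LC50 were recorded for each cell line, with 5-fluorouracil run as the reference drug. Subpanel values for compound and 5-FU were then compared.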

Melanoma cell [6] = assay: Ratio of 5-FU GI50 to compound GI50 for human melanoma cells; summary of the method: as §3
Cancer cell lines [7] = assay: Ratio of 5-FU LC50 to compound LC50 for human CNS cancer cells; summary of the method: as §3
Cancer cell lines [8] = assay: Ratio of 5-FU LC50 to compound LC50 for human breast cancer cells; summary of the method: as §3
Cancer cell lines [9] = assay: Ratio of 5-FU GI50 to compound GI50 for human renal cancer cells; summary of the method: as §3
Cancer cell lines [10] = assay: Ratio of 5-FU TGI to compound TGI for human ovarian cancer cells
Cancer cell lines [11] = assay: Ratio of 5-FU LC50 to compound LC50 for human prostate cancer cells; summary of the method: as §3
Cancer cell lines [12] = assay: Ratio of 5-FU TGI to compound TGI for human breast cancer cells
[13] = Cytotoxicity against human melanoma cells at 10 uM after 48 hrs; conditions: Melanoma cell; summary of the method: as §1
Melanoma cell [14] = assay: Ratio of 5-FU LC50 to compound LC50 for human melanoma cells; summary of the method: as §3
[15] = Cytotoxicity against human breast cancer cells at 10 uM after 48 hrs; conditions: Cancer cell lines; summary of the method: as §1
[16] = Cytotoxicity against human non-small cell lung cancer cells at 10 uM after 48 hrs; conditions: Cancer cell lines; summary of the method: as §1
Cancer cell lines [17] = assay: Ratio of 5-FU GI50 to compound GI50 for human ovarian cancer cells; summary of the method: as §3
Cancer cell lines [18] = assay: Ratio of 5-FU LC50 to compound LC50 for human non-small cell lung cancer cells; summary of the method: as §3
Leukemia cell [19] = assay: Ratio of 5-FU GI50 to compound GI50 for human leukemia cells; summary of the method: as §3
Cancer cell lines [20] = assay: Ratio of 5-FU TGI to compound TGI for human prostate cancer cells
Cancer cell lines [21] = assay: Ratio of 5-FU GI50 to compound GI50 for human non-small cell lung cancer cells; summary of the method: as §3
[22] = Cytotoxicity against human renal cancer cells at 10 uM after 48 hrs; conditions: Cancer cell lines
Cancer cell lines [23] = assay: Ratio of 5-FU GI50 to compound GI50 for human breast cancer cells; summary of the method: as §3
[24] = Cytotoxicity against human CNS cancer cells at 10 uM after 48 hrs; conditions: Cancer cell lines
[25] = read-out: LC50 (the source's name)

Work on `COc1ccc(/C=C2\CCCc3c2nc(C)nc3-c2ccc(OC)cc2)cc1` yielded an inhibition of growth at 10 µM (KM12) of under 30%, an inhibition of growth at 10 µM (OVCAR-3) of under 30% and an inhibition of growth at 10 µM (HCT-15) of under 30%. The inhibition of growth at 10 µM (HT-29) was under 30%, the inhibition of growth at 10 µM (SN12C) was under 30% and the inhibition of growth at 10 µM (Malme-3M) was under 30%. It also gave an inhibition of growth at 10 µM (M14) of under 30%, an inhibition of growth at 10 µM [1] of under 30% and an inhibition of growth at 10 µM (HL-60(TB)) of under 30%. For the same compound, the inhibition of growth at 10 µM (MDA-MB-435) was 40.5%, the inhibition of growth at 10 µM (RPMI-8226) was 50.1% and the inhibition of growth at 10 µM [2] was under 30%. The inhibition of growth at 10 µM (786-0) was under 30%, the inhibition of growth at 10 µM (SK-MEL-5) was under 30% and the inhibition of growth at 10 µM (DU-145) was under 30%. It also gave an inhibition of growth at 10 µM (OVCAR-8) of under 30%, an inhibition of growth at 10 µM (A498) of under 30% and an inhibition of growth at 10 µM [3] of under 30%. For the same compound, the inhibition of growth at 10 µM (MDA-MB-468) was under 30%, the inhibition of growth at 10 µM (BT-549) was under 30% and the inhibition of growth at 10 µM (HCT-116) was under 30%. The inhibition of growth at 10 µM (ACHN) was under 30% and the inhibition of growth at 10 µM (NCI-H460) was under 30%.

With `COc1ccc(/C=C2\CCCC3=C(c4ccc(OC)cc4)Nc4ccccc4N=C32)cc1` the inhibition of growth at 10 µM (KM12) was 72.5%, the inhibition of growth at 10 µM (OVCAR-3) was under 30% and the inhibition of growth at 10 µM (HCT-15) was under 30%. For the same compound, the inhibition of growth at 10 µM (HT-29) was under 30%, the inhibition of growth at 10 µM (SN12C) was under 30% and the inhibition of growth at 10 µM (Malme-3M) was under 30%. It also gave an inhibition of growth at 10 µM (M14) of under 30%, an inhibition of growth at 10 µM [1] of under 30% and an inhibition of growth at 10 µM (HL-60(TB)) of under 30%. It also gave an inhibition of growth at 10 µM (MDA-MB-435) of 86.2%, an inhibition of growth at 10 µM (RPMI-8226) of 74.3% and an inhibition of growth at 10 µM [2] of under 30%. It also gave an inhibition of growth at 10 µM (786-0) of under 30%, an inhibition of growth at 10 µM (SK-MEL-5) of under 30% and an inhibition of growth at 10 µM (DU-145) of under 30%. The inhibition of growth at 10 µM (OVCAR-8) was under 30%, the inhibition of growth at 10 µM (A498) was under 30% and the inhibition of growth at 10 µM [3] was under 30%. For the same compound, the inhibition of growth at 10 µM (MDA-MB-468) was 56.4%, the inhibition of growth at 10 µM (BT-549) was under 30% and the inhibition of growth at 10 µM (HCT-116) was 61.9%. The inhibition of growth at 10 µM (ACHN) was under 30% and the inhibition of growth at 10 µM (NCI-H460) was under 30%.

`COc1cc(/C=C2\CCCc3c2nc(C)nc3-c2cc(OC)c(OC)c(OC)c2)cc(OC)c1OC` gave a Ratio (Leukemia cell [4]) of 15, a RatioLC50 (Leukemia cell [5]) of 15 and an inhibition of growth at 10 µM (KM12) of 97.1%. It also gave an inhibition of growth at 10 µM (OVCAR-3) of 72%, an inhibition of growth at 10 µM (HCT-15) of 95.8% and an inhibition of growth at 10 µM (HT-29) of 92.1%. The inhibition of growth at 10 µM (SN12C) was 89.2%, the RatioGI50 (Melanoma cell [6]) was 15 and the inhibition of growth at 10 µM (Malme-3M) was 69.8%. The RatioLC50 (Cancer cell lines [7]) was 15, the RatioLC50 (Cancer cell lines [8]) was 15 and the RatioGI50 (Cancer cell lines [9]) was 15. The Ratio (Cancer cell lines [10]) was 15, the RatioLC50 (Cancer cell lines [11]) was 15 and the Ratio (Cancer cell lines [12]) was 15. The GI50 [13] was 1.4 µM, the TGI [13] was 3.1 µM and the CC50 [13, 25] was over 100 µM. The RatioLC50 (Melanoma cell [14]) was 15, the inhibition of growth at 10 µM [1] was 88.1% and the GI50 [15] was 2.6 µM. The LC50 (concentration killing 50% of cells) [15] was over 100 µM, the TGI [15] was 80.8 µM and the inhibition of growth at 10 µM (MDA-MB-435) was 94.8%. It also gave an inhibition of growth at 10 µM [2] of 56.2%, a GI50 [16] of 2.7 µM and a TGI [16] of over 100 µM. For the same compound, the CC50 [16, 25] was over 100 µM, the inhibition of growth at 10 µM (786-0) was 82% and the inhibition of growth at 10 µM (SK-MEL-5) was 80.9%. It also gave a RatioGI50 (Cancer cell lines [17]) of 15, an inhibition of growth at 10 µM (DU-145) of 95.1% and a RatioLC50 (Cancer cell lines [18]) of 15. The inhibition of growth at 10 µM (OVCAR-8) was 94.1%, the inhibition of growth at 10 µM (A498) was 83.7% and the RatioGI50 (Leukemia cell [19]) was 15. The inhibition of growth at 10 µM [3] was under 30%, the Ratio (Cancer cell lines [20]) was 15 and the inhibition of growth at 10 µM (BT-549) was 97.1%. It also gave an inhibition of growth at 10 µM (ACHN) of 87.5%, a RatioGI50 (Cancer cell lines [21]) of 15 and a CC50 [22] of over 100 µM. The GI50 [22] was 2.2 µM, the TGI [22] was 42 µM and the RatioGI50 (Cancer cell lines [23]) was 15. It also gave a GI50 [24] of 34.5 µM, a TGI [24] of over 100 µM and a CC50 [24, 25] of over 100 µM.
